Test results reported in ChEMBL document CHEMBL5325390, “1,2,4-Triazole-3-thione analogues with an arylakyl group at position 4 as metallo-β-lactamase inhibitors” (Bioorg Med Chem, 2022).

Tests used:
[1] = test system: metallo-β-lactamase IMP-1 (Pseudomonas aeruginosa); experiment: Inhibition of IMP1 (unknown origin) expressed in Escherichia coli BL21(DE3) assessed as substrate hydrolysis at 200 uM by UV-Vis spectrophotometric analysis relative to control
[2] = target: Metallo-beta-lactamase type 2 (Bacteria) (UniProt C7C422); experiment: Inhibition of NDM1 (unknown origin) expressed in Escherichia coli BL21(DE3) assessed as substrate hydrolysis at 200 uM by UV-Vis spectrophotometric analysis relative to control
Summary of the method: (§1)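 Single-point screen at 100 or 200 µM inhibitor against purified MBL (1–70 nM) with 150 µM imipenem or meropenem reporter substrate, 50 mM HEPES pH 7.5, 30 °C. Initial hydrolysis rate read by absorbance at 300 nm and compared with the uninhibited reaction. Triplicate.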

[3] = target: Metallo-beta-lactamase type 2 (Bacteria) (UniProt C7C422); experiment: Inhibition of NDM1 (unknown origin) expressed in Escherichia coli BL21(DE3) assessed as substrate hydrolysis at 100 uM by UV-Vis spectrophotometric analysis relative to control
Summary of the method: as §1

[4] = test system: metallo-β-lactamase VIM-2 (Pseudomonas aeruginosa); experiment: Inhibition of VIM-2 (unknown origin) expressed in Escherichia coli BL21(DE3) assessed as substrate hydrolysis at 200 uM by UV-Vis spectrophotometric analysis relative to control
[5] = test system: metallo-β-lactamase VIM-2 (Pseudomonas aeruginosa); experiment: Inhibition of VIM-2 (unknown origin) expressed in Escherichia coli BL21(DE3) assessed as substrate hydrolysis at 100 uM by UV-Vis spectrophotometric analysis relative to control
[6] = test system: metallo-β-lactamase IMP-1 (Pseudomonas aeruginosa); experiment: Inhibition of IMP1 (unknown origin) expressed in Escherichia coli BL21(DE3) assessed as substrate hydrolysis at 100 uM by UV-Vis spectrophotometric analysis relative to control
Beta-lactamase VIM-1 = Beta-lactamase VIM-1 (Bacteria, UniProt Q8GDC1); experiment: Binding affinity to VIM-1 (unknown origin) expressed in Escherichia coli BL21(DE3) assessed as inhibition constant by measuring rate of substrate hydrolysis by UV-Vis spectrophotometric analysis
Summary of the method: (§2)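 Purified MBL (1–70 nM) with 150 µM imipenem or meropenem as reporter substrate, 50 mM HEPES pH 7.5, 30 °C. Hydrolysis followed by absorbance at 300 nm without and with inhibitor (0.5 µM–1 mM). Ki from the slope of v0/vi vs [I] under a competitive model, or from Dixon plots varying inhibitor and substrate. […] Triplicate, mean ± SD.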

[7] = Binding affinity to VIM-2 (unknown origin) expressed in Escherichia coli BL21(DE3) assessed as inhibition constant by measuring rate of substrate hydrolysis by UV-Vis spectrophotometric analysis
Summary of the method: as §2

[8] = test system: metallo-β-lactamase VIM-4 (Pseudomonas aeruginosa); experiment: Inhibition of VIM-4 (unknown origin) expressed in Escherichia coli BL21(DE3) assessed as substrate hydrolysis at 200 uM by UV-Vis spectrophotometric analysis relative to control
[9] = test system: metallo-β-lactamase VIM-4 (Pseudomonas aeruginosa); experiment: Inhibition of VIM-4 (unknown origin) expressed in Escherichia coli BL21(DE3) assessed as substrate hydrolysis at 100 uM by UV-Vis spectrophotometric analysis relative to control
Klebsiella pneumoniae [10] = experiment: Antimicrobial synergistic activity against blaVIM-1-producing multidrug-resistant Klebsiella pneumoniae 7023 clinical isolate assessed as meropenem MIC at 32 ug/ml by CLSI based broth microdilution method (reference value: 16 ug/ml); assay type: functional; conditions: dose 32 µg/ml
Escherichia coli = experiment: Synergistic antimicrobial activity against blaNDM-1-producing multidrug-resistant Escherichia coli SI-004M clinical isolate assessed as meropenem MIC at 32 ug/ml by CLSI based microdilution method (reference value: 64 ug/ml); assay type: functional; conditions: dose 32 µg/ml
Klebsiella pneumoniae [11] = experiment: Antimicrobial synergistic activity against blaVIM-4-producing multidrug-resistant Klebsiella pneumoniae VA416/02 clinical isolate assessed as meropenem MIC at 32 ug/ml by CLSI based broth microdilution method (reference value: 16 ug/ml); assay type: functional; conditions: dose 32 µg/ml
[12] = Binding affinity to VIM-4 (unknown origin) expressed in Escherichia coli BL21(DE3) assessed as inhibition constant by measuring rate of substrate hydrolysis by UV-Vis spectrophotometric analysis
Summary of the method: as §2

[13] = target: Metallo-beta-lactamase type 2 (Bacteria, UniProt C7C422); experiment: Binding affinity to NDM1 (unknown origin) expressed in Escherichia coli BL21(DE3) assessed as inhibition constant by measuring rate of substrate hydrolysis by UV-Vis spectrophotometric analysis
Summary of the method: as §2

[14] = Binding affinity to IMP1 (unknown origin) expressed in Escherichia coli BL21(DE3) assessed as inhibition constant by measuring rate of substrate hydrolysis by UV-Vis spectrophotometric analysis
Summary of the method: as §2

Sequence of Metallo-beta-lactamase type 2 (Bacteria) (C7C422 whole entry): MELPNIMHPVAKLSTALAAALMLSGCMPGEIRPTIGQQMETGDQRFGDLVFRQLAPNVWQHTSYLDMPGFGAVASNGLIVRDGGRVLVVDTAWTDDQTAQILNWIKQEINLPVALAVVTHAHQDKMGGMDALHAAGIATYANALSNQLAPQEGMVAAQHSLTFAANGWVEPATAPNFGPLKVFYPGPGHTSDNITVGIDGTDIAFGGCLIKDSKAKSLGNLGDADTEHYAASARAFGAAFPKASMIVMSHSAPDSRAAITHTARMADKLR
Sequence of Metallo-beta-lactamase type 2 (C7C422 whole entry): as above

Row | inhibition [1] [%] | inhibition [2] [%] | inhibition [3] [%] | inhibition [4] [%] | inhibition [5] [%] | inhibition [6] [%] | inhibition [8] [%] | inhibition [9] [%] | SMILES | Ki (Beta-lactamase VIM-1) [µM] | Ki [7] [µM] | MIC (Klebsiella pneumoniae [10]) [µg/mL] | MIC (Escherichia coli) [µg/mL] | MIC (Klebsiella pneumoniae [11]) [µg/mL] | Ki [12] [µM] | Ki ([13]; read-out: Ki) [µM] | Ki ([13]; read-out: Ki(app)) [µM] | Ki ([14]; read-out: Ki) [µM] | Ki ([14]; read-out: Ki(app)) [µM]
1 | < 50 | < 50 | < 30 | < 50 | < 30 | < 30 |  |  | O=C1OC(Cn2c(-c3cccc(-c4ccccc4)c3)n[nH]c2=S)c2ccccc21 (configuration not stated) |  |  |  |  |  |  |  |  |  | 
2 |  |  | < 30 |  |  |  |  |  | Sc1nnc(-c2ccccc2)n1-c1ccccc1 | 3.2 | 16 |  |  |  |  |  |  |  | 
3 |  | < 50 | < 30 | < 50 | < 30 | 55 | < 50 | < 30 | CC(Cn1c(-c2ccccc2)n[nH]c1=S)c1ccccc1 (configuration not stated) |  |  |  |  |  |  |  |  |  | 
4 |  | < 50 | < 30 | < 50 | < 30 | 48 |  |  | O=C1OC(Cn2c(-c3ccc(-c4ccccc4)cc3)n[nH]c2=S)c2ccccc21 (configuration not stated) |  |  |  |  |  |  |  |  |  | 
5 |  |  | < 30 |  |  |  |  |  | O=C(O)c1ccc(-n2c(S)nnc2-c2ccccc2)cc1 |  |  |  |  |  |  |  |  |  | 
6 | < 50 |  |  |  | 35 | < 30 |  |  | Oc1ccc(CCn2c(-c3ccccc3-c3ccccc3)n[nH]c2=S)c(O)c1 | 27 |  |  |  |  | 60 | 15.2 |  |  | 
7 |  |  |  |  | < 30 |  |  |  | S=c1[nH]nc(-c2cc(Cl)cc(Cl)c2)n1/N=C/c1ccc(OCc2ccccc2)cc1 |  |  |  |  |  | 0.6 |  |  | 0.1 | 
8 |  |  |  |  |  |  |  |  | O=C(O)c1ccccc1/C=N/n1c(-c2cccc(-c3ccccc3)c2)n[nH]c1=S |  | 0.2 |  |  |  | 0.04 | 4.2 |  | 17.7 | 
9 |  |  |  |  |  |  |  |  | COc1ccc(O)c(-c2n[nH]c(=S)n2CCc2ccccc2)c1 | 1.9 | 3.9 | 4 | 64 | 2 | 1.5 | 6.8 |  | 20.2 | 
10 |  |  |  |  |  |  |  |  | Oc1ccc(CCn2c(-c3ccccc3)n[nH]c2=S)cc1 | 2.1 | 6.1 | 4 | 64 | 4 | 2.3 | 12 |  | 42 | 
11 | < 50 | < 50 | < 30 | < 50 | < 30 | < 30 |  |  | FC(F)(F)c1ccc(CCn2c(-c3ccccc3)n[nH]c2=S)cc1 |  |  |  |  |  |  |  |  |  | 
12 | < 50 | < 50 | < 30 | < 50 | < 30 | < 30 |  | 35 | S=c1[nH]nc(-c2ccc3ccccc3c2)n1[C@@H]1C[C@H]1c1ccccc1 |  |  |  |  |  |  |  |  |  | 
13 |  |  | 45 | < 50 | < 30 | 45 | < 50 | < 30 | O=C(NCc1ccccc1)c1ccccc1CCn1c(-c2ccccc2)n[nH]c1=S |  |  |  |  |  |  |  |  |  | 
14 |  | < 50 | < 30 | < 50 | < 30 |  |  |  | Oc1ccc(CCn2c(-c3ccc4ccccc4c3)n[nH]c2=S)cc1 | 3.3 |  |  |  |  | 3.2 |  |  | 24 | 
15 |  | < 50 | < 30 | < 50 | < 30 | 35 |  |  | COc1ccc(O)c(-c2n[nH]c(=S)n2CCc2ccc(OCc3ccccc3)cc2)c1 | 11.1 |  |  |  |  | 0.54 |  |  |  | 
16 | < 50 | < 50 | < 30 | < 50 | < 30 | < 30 | < 50 | < 30 | S=c1[nH]nc(-c2ccc3ccccc3c2)n1CCc1ccccc1 | 3.7 |  |  |  |  |  |  |  |  | 
17 |  |  |  |  |  |  |  |  | Oc1cccc(CCn2c(-c3cccc(-c4ccccc4)c3)n[nH]c2=S)c1O | 0.7 | 1.8 | 16 | 32 | 4 | 0.8 | 22.4 |  | 20 | 
18 |  |  |  |  |  |  |  |  | Oc1ccc(/C=N/n2c(-c3ccccc3-c3ccccc3)n[nH]c2=S)c(O)c1 |  | 4.5 |  |  |  | 9 | 6.4 |  | 12 | 
19 |  | < 50 | < 30 |  |  | 56 |  |  | Cc1ccccc1-c1n[nH]c(=S)n1CCc1ccc(O)cc1 |  |  |  |  |  | 1.6 |  |  |  | 
20 |  |  |  | < 50 | < 30 |  |  |  | O=C1OC(Cn2c(-c3ccc4ccccc4c3)n[nH]c2=S)c2ccccc21 (configuration not stated) | 6.3 |  |  |  |  | 8.2 |  | 28 | 9.8 | 
21 | < 50 | < 50 | < 30 | < 50 | < 30 | < 30 |  |  | Cc1ccccc1CCn1c(-c2ccccc2)n[nH]c1=S |  |  |  |  |  |  |  |  |  | 
22 |  |  | < 30 |  |  | < 30 |  |  | O=C(O)c1ccccc1CCn1c(-c2cccc(-c3ccccc3)c2)n[nH]c1=S |  | 0.08 |  |  |  | 2.1 |  |  |  | 
23 | < 50 |  | 69 | < 50 | < 30 | < 30 | < 50 | < 30 | S=c1[nH]nc(-c2cccc(-c3ccccc3)c2)n1[C@@H]1C[C@H]1c1ccccc1 |  |  |  |  |  |  |  |  |  | 

Row | SMILES | inhibition [1] [%] | inhibition [2] [%] | inhibition [3] [%] | inhibition [4] [%] | inhibition [5] [%] | inhibition [6] [%] | inhibition [8] [%] | inhibition [9] [%] | Ki (Beta-lactamase VIM-1) [µM] | Ki [7] [µM] | MIC (Klebsiella pneumoniae [10]) [µg/mL] | MIC (Escherichia coli) [µg/mL] | MIC (Klebsiella pneumoniae [11]) [µg/mL] | Ki [12] [µM] | Ki ([13]; read-out: Ki) [µM] | Ki ([13]; read-out: Ki(app)) [µM] | Ki ([14]; read-out: Ki) [µM] | Ki ([14]; read-out: Ki(app)) [µM]
24 | O=C1OC(Cn2c(-c3ccccc3)n[nH]c2=S)c2ccccc21 (configuration not stated) | < 50 |  | 51 | < 50 | < 30 | < 30 |  |  | 0.75 |  | 2 | 64 | 2 | 7.8 |  |  |  | 
25 | S=c1[nH]nc(-c2ccccc2)n1CCc1ccccc1 | < 50 | < 50 | < 30 | < 50 | < 30 | < 30 |  |  | 3.2 |  | 2 | 64 | 2 | 2.1 |  |  |  | 
26 | Oc1ccc(CCn2c(-c3ccccc3)n[nH]c2=S)c(O)c1 |  |  |  | < 50 | < 30 |  |  |  | 5.1 |  | 4 |  | 2 | 4.1 |  | 42 | 27 | 
27 | COc1ccc(O)c(-c2n[nH]c(=S)n2CCc2ccc(O)cc2)c1 | < 50 | < 50 | < 30 |  |  | < 30 |  |  | 1.6 | 3.9 | 2 |  | 2 | 1.9 |  |  |  | 
28 | Oc1ccc(CCn2c(-c3cc(-c4ccccc4)ccc3O)n[nH]c2=S)c(O)c1 |  |  | 38 |  |  | 44 |  |  | 0.76 | 1.9 | 1 | 64 | 2 | 0.85 |  |  |  | 
29 | COc1ccc(O)c(-c2n[nH]c(=S)n2[C@@H]2C[C@H]2c2ccccc2)c1 |  |  |  |  | 41 |  |  |  | 2.2 |  | 4 | 32 | 2 | 2.5 | 9.5 |  | 4.6 | 
30 | Cc1ccccc1-c1n[nH]c(=S)n1CCc1ccccc1 |  | < 50 | < 30 |  |  |  |  |  | 3.3 | 9.4 | 4 |  | 4 | 2.4 |  |  |  | 14
31 | Cn1cccc1-c1n[nH]c(=S)n1CC1OC(=O)c2ccccc21 (configuration not stated) |  |  | 31 |  | 38 | 30 |  |  | 2.2 |  | 2 | 32 | 2 | 2.5 |  |  |  | 
